Tests used:
[1] = biological target: T1, 5-hydroxytryptamine receptor 1A (Rattus norvegicus, UniProt P19327); assay: Binding constant against 5-hydroxytryptamine 1A receptor (in vivo); details: in the assay text read “(in vitro)” for “(in vivo)”
T1 sequence (P19327 whole entry): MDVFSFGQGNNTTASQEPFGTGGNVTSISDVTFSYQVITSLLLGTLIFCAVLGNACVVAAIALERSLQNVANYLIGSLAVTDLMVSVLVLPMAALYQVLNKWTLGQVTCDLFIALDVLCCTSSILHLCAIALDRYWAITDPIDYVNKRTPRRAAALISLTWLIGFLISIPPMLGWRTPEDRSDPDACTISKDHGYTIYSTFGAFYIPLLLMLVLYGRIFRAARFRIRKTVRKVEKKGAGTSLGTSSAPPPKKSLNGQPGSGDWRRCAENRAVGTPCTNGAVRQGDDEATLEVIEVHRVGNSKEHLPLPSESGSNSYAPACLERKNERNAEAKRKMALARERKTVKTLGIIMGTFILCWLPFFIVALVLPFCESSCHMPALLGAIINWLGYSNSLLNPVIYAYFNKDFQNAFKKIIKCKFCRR
Procedure, shortened: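 Rat hippocampal membranes (1 mg/mL protein, Tris-HCl) preincubated 5 min at 37 °C with compound, then [3H]-8-OH-DPAT (final 1 nM) added for a further 10 min. Nonspecific binding from 10⁻⁵ M serotonin. Filtration through glass-fibre filters, two ice-cold buffer washes, scintillation counting of bound radioactivity.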

D(2) dopamine receptor [2] = biological target: T2, D(2) dopamine receptor (Rattus norvegicus, UniProt P61169); assay: The concentration required to inhibit [3H]spiperone binding to dopamine receptor D2 in rat brain membranes (in vitro); assay type: cell membranes
T2 sequence (P61169 whole entry): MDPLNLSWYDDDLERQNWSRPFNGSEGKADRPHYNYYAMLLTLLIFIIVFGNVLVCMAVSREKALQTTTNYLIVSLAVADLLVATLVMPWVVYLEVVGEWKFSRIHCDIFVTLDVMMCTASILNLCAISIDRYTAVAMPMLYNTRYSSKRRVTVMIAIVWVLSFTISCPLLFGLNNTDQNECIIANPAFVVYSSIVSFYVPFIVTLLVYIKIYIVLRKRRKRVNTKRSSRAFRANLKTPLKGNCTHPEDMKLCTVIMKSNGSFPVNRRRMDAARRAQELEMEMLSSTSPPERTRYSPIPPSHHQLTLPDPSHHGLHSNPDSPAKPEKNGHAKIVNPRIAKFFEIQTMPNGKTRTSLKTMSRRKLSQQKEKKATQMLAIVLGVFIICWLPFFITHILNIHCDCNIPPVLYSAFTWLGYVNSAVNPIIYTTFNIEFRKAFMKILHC
Procedure, shortened: (§1)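 Rat striatal membranes (0.05 mg/mL protein) in Tris-HCl with BSA 2 mg/mL, NaCl, cinanserin 10⁻⁶ M and compound. [3H]spiperone (final 0.05 nM) added after 5 min, incubation continued 40 min. Nonspecific binding from 10⁻⁶ M sulpiride. Filtration and scintillation counting.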

D(2) dopamine receptor [3] = biological target: T2, D(2) dopamine receptor; assay: Binding constant against dopamine receptor D2 […]; procedure, shortened: as §1
Histamine H1 receptor = Histamine H1 receptor (Cavia porcellus, UniProt P31389); assay: Binding constant against histamine H1 receptor […]
Chain of Histamine H1 receptor (P31389 whole entry): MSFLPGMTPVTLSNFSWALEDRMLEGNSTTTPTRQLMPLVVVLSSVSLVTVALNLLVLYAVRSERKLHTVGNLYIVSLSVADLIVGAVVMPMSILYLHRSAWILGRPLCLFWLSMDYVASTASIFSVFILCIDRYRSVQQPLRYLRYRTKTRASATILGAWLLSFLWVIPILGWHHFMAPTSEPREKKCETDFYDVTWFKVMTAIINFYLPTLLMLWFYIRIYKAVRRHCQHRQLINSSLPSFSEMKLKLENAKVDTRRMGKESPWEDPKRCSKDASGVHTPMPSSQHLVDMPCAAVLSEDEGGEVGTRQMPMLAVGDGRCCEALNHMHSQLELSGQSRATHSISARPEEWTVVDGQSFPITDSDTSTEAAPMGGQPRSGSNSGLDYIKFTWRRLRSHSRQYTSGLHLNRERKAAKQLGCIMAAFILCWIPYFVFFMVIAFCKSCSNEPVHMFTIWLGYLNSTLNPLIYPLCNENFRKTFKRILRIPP
Procedure, shortened: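 Male guinea pig cerebellar membranes (0.35 mg/mL protein) in 50 mM sodium phosphate pH 7.5. Incubated 30 min at 25 °C with compound and [3H]mepyramine (final 0.7 nM). Nonspecific binding from 10⁻⁶ M promethazine. Filtration through glass-fibre filters and liquid scintillation counting.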

Mus musculus [4] = assay: The concentration required to induce head twich in mice when given po (in vivo); assay type: functional
Procedure, shortened: (§2)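 Mice, 6 per dose, dosed sc 60 min or po 90 min before mescaline 50 mg/kg ip. Observed for 2 min starting 15 min after mescaline; head twitches scored as all-or-none.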

Mus musculus [5] = assay: The concentration required to induce head twich in mice when given sc (in vivo); assay type: functional; procedure, shortened: as §2
Rattus norvegicus [6] = assay: The concentration required to induce head twich for 16 hours in rats when given po (in vivo); assay type: functional
Procedure, shortened: (§3)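 Rats, 6 per dose, dosed sc or po, then given mescaline 20 mg/kg iv 1 h later (6 or 16 h later for duration of action). Head twitches counted for 15 min from injection. Fewer than 3 twitches counted as antagonism.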

Rattus norvegicus [7] = assay: The concentration required to induce head twich for 6 hours in rats when given po (in vivo); assay type: functional; procedure, shortened: as §3
Rattus norvegicus [8] = assay: The concentration required to induce head twich for 6 hours in rats when given sc (in vivo); assay type: functional; procedure, shortened: as §3
Rattus norvegicus [9] = assay: The concentration required to induce head twich for 1 hours in rats when given po (in vivo); assay type: functional; procedure, shortened: as §3
Rattus norvegicus [10] = assay: The concentration required to induce head twich for 1 hours in rats when given sc (in vivo); assay type: functional; procedure, shortened: as §3
Rattus norvegicus [11] = assay: The concentration required to induce head twich for 16 hours in rats when given sc (in vivo); assay type: functional; procedure, shortened: as §3
[12] = biological target: Serotonin 2 (5-HT2) receptor (Rattus norvegicus, UniProt P30994+P08909+P14842); assay: The concentration required to inhibit [3H]ketanserin binding to 5-hydroxytryptamine 2 receptor in rat brain membranes (in vitro); assay type: cell membranes
Procedure, shortened: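 Male Sprague-Dawley rat cortical membranes (0.15 mg/mL protein) in Tris-HCl pH 7.6 with BSA 2 mg/mL. Incubated 15 min at 37 °C with compound and [3H]ketanserin (final 0.4 nM). Nonspecific binding from 10⁻⁶ M methysergide. Filtration and scintillation counting. IC50 by nonlinear regression; mean of at least 2 runs, 6 concentrations in triplicate.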

[13] = biological target: T3, Adrenergic receptor alpha-1 (Rattus norvegicus, UniProt P15823+P23944+P43140); assay: The concentration required to inhibit 3[H]prazosin binding to Alpha-1 adrenergic receptor in rat brain membranes was measured (in vitro); assay type: cell membranes
T3 sequence (P15823 whole entry): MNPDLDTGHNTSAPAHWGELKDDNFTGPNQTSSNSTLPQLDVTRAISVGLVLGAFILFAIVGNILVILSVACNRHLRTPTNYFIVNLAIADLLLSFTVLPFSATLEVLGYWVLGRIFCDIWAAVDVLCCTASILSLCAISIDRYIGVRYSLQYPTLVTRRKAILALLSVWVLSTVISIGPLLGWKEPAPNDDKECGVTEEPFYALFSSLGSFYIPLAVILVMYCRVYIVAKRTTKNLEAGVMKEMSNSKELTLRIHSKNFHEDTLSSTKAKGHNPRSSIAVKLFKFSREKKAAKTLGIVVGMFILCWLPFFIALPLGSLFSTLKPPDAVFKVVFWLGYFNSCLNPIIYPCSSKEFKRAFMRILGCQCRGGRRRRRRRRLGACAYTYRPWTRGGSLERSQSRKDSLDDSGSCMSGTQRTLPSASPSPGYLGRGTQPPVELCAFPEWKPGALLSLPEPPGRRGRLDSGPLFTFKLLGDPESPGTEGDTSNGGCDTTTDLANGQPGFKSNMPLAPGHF
T3 sequence (P23944 whole entry): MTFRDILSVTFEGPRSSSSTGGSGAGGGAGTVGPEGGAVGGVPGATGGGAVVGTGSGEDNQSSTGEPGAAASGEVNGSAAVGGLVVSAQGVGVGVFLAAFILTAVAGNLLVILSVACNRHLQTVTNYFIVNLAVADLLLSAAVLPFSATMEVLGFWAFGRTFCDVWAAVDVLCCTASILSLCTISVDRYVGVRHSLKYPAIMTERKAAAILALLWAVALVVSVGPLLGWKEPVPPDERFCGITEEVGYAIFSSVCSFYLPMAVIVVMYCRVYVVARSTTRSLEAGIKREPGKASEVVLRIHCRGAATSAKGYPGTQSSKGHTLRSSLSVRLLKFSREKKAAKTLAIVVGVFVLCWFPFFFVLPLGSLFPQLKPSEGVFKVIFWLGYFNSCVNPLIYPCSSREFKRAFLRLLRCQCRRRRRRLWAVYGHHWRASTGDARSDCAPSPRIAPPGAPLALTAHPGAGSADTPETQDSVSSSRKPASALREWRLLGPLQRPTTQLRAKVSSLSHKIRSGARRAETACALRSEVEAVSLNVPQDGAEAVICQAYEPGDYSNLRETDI
T3 sequence (P43140 whole entry): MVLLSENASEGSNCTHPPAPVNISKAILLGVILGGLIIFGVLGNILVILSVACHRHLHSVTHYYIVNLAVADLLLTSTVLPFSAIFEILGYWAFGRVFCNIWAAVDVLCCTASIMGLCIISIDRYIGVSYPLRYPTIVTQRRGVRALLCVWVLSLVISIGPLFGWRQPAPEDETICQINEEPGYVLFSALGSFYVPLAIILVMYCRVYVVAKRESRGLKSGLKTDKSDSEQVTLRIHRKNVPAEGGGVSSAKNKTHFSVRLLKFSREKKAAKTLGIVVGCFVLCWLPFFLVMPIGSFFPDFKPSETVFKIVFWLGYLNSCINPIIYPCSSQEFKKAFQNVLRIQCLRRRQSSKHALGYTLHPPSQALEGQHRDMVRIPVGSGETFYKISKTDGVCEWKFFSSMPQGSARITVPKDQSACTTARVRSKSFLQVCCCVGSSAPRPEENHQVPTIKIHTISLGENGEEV
Procedure, shortened: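 Male Sprague-Dawley rat cerebrocortical membranes (0.15 mg/mL protein) in Tris-HCl pH 7.6 with BSA 2 mg/mL. Incubated 40 min at 25 °C with compound and [3H]prazosin (final 0.065 nM). Nonspecific binding from 10⁻⁶ M phentolamine. Filtration and scintillation counting. IC50 values are the mean of at least 2 runs, each with 6 concentrations in triplicate.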

Row | IC50 [12] | IC50 [13] | SMILES | Ki [1] | IC50 (D(2) dopamine receptor [2]) | Ki (D(2) dopamine receptor [3]) | Ki (Histamine H1 receptor) | ED50 (Mus musculus [4]) | ED50 (Mus musculus [5]) | ED50 (Rattus norvegicus [6]) | ED50 (Rattus norvegicus [7]) | ED50 (Rattus norvegicus [8]) | ED50 (Rattus norvegicus [9]) | ED50 (Rattus norvegicus [10]) | ED50 (Rattus norvegicus [11])
1 | – | – | O=S1(=O)c2cccc3cccc(c23)N1CCCN1CCN(c2ccc(F)cc2)CC1 [FANANSERIN] | 0.07 µM | > 1 µM | > 1 µM | 0.025 µM | 0.43 mg/kg | 0.16 mg/kg | 14.2 mg/kg | 2.38 mg/kg | 0.45 mg/kg | 0.99 mg/kg | 0.65 mg/kg | 5.91 mg/kg
2 | 0.0037 µM | 0.011 µM | O=S1(=O)c2cccc3cccc(c23)N1CCCCN1CCN(c2ccc(F)cc2)CC1 | – | 0.3 µM | – | – | – | – | – | – | – | – | – | –

Reference: ChEMBL document CHEMBL1125181, “Naphthosultam derivatives: a new class of potent and selective 5-HT2 antagonists” (J Med Chem, 1991)
